What was measured:
Format in all cases: functional
Botrytis cinerea [1] = experiment: Antifungal activity against Botryotinia fuckeliana infected in orange pixie tomato seedlings at 10 ppm relative to control
How it was run: (§1)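 Orange Pixie tomato seedlings sprayed to run-off with test suspension, then inoculated next day with a Botryotinia fuckeliana spore suspension. Kept saturated at 20 °C for 48 h, then 1 more day at 24 °C in a growth chamber before rating. Rates in ppm. Expressed as percent control relative to untreated control plants.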

Botrytis cinerea [2] = experiment: Antifungal activity against Botryotinia fuckeliana infected in orange pixie tomato seedlings at 2 ppm relative to control; how it was run: as §1
Parastagonospora nodorum [3] = experiment: Antifungal activity against Stagonospora nodorum infected in wheat seedlings at 40 ppm relative to control
How it was run: (§2)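 Wheat seedlings, treated the day before, inoculated with a Stagonospora nodorum spore suspension. Held in a saturated atmosphere at 20 °C for 48 h, then 5 days in a growth chamber at 22 °C, then disease rated. Rates in ppm. Scored as percent control relative to untreated control plants.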

Botrytis cinerea [4] = experiment: Antifungal activity against Botryotinia fuckeliana infected in orange pixie tomato seedlings at 40 ppm relative to control; how it was run: as §1
Puccinia triticina [5] = experiment: Antifungal activity against Puccinia recondita f. sp. tritici infected in wheat seedlings at 10 ppm relative to control
How it was run: (§3)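 Test suspension sprayed to run-off on Stevens wheat seedlings. Next day inoculated with a Puccinia recondita f. sp. tritici spore suspension. Held 24 h in a saturated atmosphere at 20 °C, then 7 days in a 20 °C growth chamber before disease rating. Rates in ppm. Given as percent control versus untreated control plants.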

Puccinia triticina [6] = experiment: Antifungal activity against Puccinia recondita f. sp. tritici infected in wheat seedlings at 2 ppm relative to control; how it was run: as §3
Parastagonospora nodorum [7] = experiment: Antifungal activity against Stagonospora nodorum infected in wheat seedlings at 10 ppm relative to control; how it was run: as §2
Parastagonospora nodorum [8] = experiment: Antifungal activity against Stagonospora nodorum infected in wheat seedlings at 2 ppm relative to control; how it was run: as §2
Puccinia triticina [9] = experiment: Antifungal activity against Puccinia recondita f. sp. tritici infected in wheat seedlings at 40 ppm relative to control; how it was run: as §3
Parastagonospora nodorum [10] = experiment: Antifungal activity against Stagonospora nodorum infected in wheat seedlings at 200 ppm relative to control; how it was run: as §2
Puccinia triticina [11] = experiment: Antifungal activity against Puccinia recondita f. sp. tritici infected in wheat seedlings at 200 ppm relative to control; how it was run: as §3

Compound | Activity (Botrytis cinerea [1]) [%] | Activity (Botrytis cinerea [2]) [%] | Activity (Parastagonospora nodorum [3]) [%] | Activity (Botrytis cinerea [4]) [%] | Activity (Puccinia triticina [5]) [%] | Activity (Puccinia triticina [6]) [%] | Activity (Parastagonospora nodorum [7]) [%] | Activity (Parastagonospora nodorum [8]) [%] | Activity (Puccinia triticina [9]) [%] | Activity (Parastagonospora nodorum [10]) [%] | Activity (Puccinia triticina [11]) [%]
CC(C)Cn1c(-c2c(F)cccc2F)c(Cl)nc(-c2nccs2)c1=O | 0 | 0 | 0 | 0 | 0 | 0 | 0 | 0 | 0 | – | –
Cc1ccn(-c2nc(Cl)c(-c3c(F)cccc3F)n(CC(C)C)c2=O)n1 | 100 | 95 | 95 | 100 | 94 | 25 | 0 | 0 | 100 | – | –
CCCCn1c(-c2c(F)cc(F)cc2F)c(Cl)nc(-n2cccn2)c1=O | 0 | 0 | 100 | 100 | 88 | 26 | 98 | 0 | 100 | – | –
CC(C)Cn1c(-c2c(F)cccc2F)c(Cl)nc(-c2ccncc2)c1=O | 0 | 0 | 0 | 0 | 0 | 0 | 0 | 0 | 0 | – | –
O=c1c(-n2cccn2)nc(Cl)c(-c2c(F)cc(F)cc2F)n1-c1ccccc1 | 100 | 100 | 99 | 100 | 87 | 45 | 98 | 60 | 99 | – | –
CC(C)Cn1c(-c2c(F)ccc(F)c2F)c(Cl)nc(-n2cccn2)c1=O | 98 | 94 | 100 | 100 | 99 | 32 | 87 | 0 | 100 | – | –
O=c1c(-n2cccn2)nc(Cl)c(-c2c(F)cc(F)cc2F)n1CC(F)(F)C(F)(F)F | 100 | 99 | 100 | 100 | 99 | 91 | 89 | 0 | 100 | – | –
CC[C@H](C)Cn1c(-c2c(F)cccc2F)c(Cl)nc(C(=O)NC)c1=O | 90 | 57 | 51 | 99 | 74 | 0 | 0 | 0 | 99 | – | –
C=CCn1c(-c2c(F)cc(F)cc2F)c(Cl)nc(-n2cccn2)c1=O | 99 | 70 | 100 | 99 | 89 | 0 | 97 | 0 | 99 | – | –
CC[C@H](C)Cn1c(-c2c(F)cccc2F)c(Cl)nc(C(N)=O)c1=O | 97 | 92 | 95 | 99 | 99 | 80 | 0 | 0 | 100 | – | –
O=c1c(-n2cccn2)nc(Cl)c(-c2c(F)cc(F)cc2F)n1CC1CC1 | 98 | 98 | 100 | 99 | 100 | 80 | 100 | 0 | 100 | – | –
CC(C)Cn1c(-c2c(F)cccc2F)cnc(-n2cccn2)c1=O | – | – | 0 | – | 0 | – | 0 | – | 0 | 0 | 98

Source: ChEMBL document CHEMBL3739347, “Tubulin modulating antifungal and antiproliferative pyrazinone derivatives” (Bioorg Med Chem, 2016)
